Results pooled from the literature.
Each line is one published result; the experiments were not run side by side.
Target: Serine/threonine-protein kinase PLK4 (PLK4, Homo sapiens, UniProt O00444)
Sequence (O00444 1-970, as in one of the studies): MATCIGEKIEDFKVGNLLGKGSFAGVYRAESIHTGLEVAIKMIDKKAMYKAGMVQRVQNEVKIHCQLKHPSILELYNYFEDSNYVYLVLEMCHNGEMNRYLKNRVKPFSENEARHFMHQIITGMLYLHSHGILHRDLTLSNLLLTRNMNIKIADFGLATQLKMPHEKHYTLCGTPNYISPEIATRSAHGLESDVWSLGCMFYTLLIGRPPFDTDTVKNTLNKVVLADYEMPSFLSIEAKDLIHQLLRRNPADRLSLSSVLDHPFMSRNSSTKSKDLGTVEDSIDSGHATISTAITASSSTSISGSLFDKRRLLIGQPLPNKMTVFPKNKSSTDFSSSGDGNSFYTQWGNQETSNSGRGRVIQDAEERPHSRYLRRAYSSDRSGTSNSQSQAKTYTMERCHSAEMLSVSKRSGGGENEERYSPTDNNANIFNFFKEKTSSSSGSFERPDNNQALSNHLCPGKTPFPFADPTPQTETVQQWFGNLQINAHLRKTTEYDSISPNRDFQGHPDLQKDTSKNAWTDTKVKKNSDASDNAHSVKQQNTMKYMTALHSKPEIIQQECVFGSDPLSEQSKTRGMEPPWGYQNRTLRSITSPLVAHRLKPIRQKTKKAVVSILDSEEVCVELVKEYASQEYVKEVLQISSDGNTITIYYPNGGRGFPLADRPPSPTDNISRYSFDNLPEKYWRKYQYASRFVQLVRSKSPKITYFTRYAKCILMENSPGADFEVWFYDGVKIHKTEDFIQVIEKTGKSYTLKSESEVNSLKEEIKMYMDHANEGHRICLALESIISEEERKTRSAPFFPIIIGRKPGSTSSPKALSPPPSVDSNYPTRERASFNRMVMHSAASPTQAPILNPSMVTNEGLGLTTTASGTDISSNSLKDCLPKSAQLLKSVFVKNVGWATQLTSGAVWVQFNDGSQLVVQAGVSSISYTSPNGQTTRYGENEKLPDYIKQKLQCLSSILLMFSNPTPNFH

SMILES | effect on | mode | technique | concentration | quantity | result
CCCCC(=O)Nc1ccc(-c2ccc3ncn(CCC)c(=O)c3c2)cn1 | binding |  | competition with immobilised ligand | 0.5 µM | remaining binding | 100%
COc1ccc2oc(-c3ccc4nc(N)oc4c3)c/c(=N\c3ccccc3NC(=O)CCN)c2c1 | binding |  |  | 1 µM | remaining binding | 98%
N#Cc1ccc(NC(=O)Nc2ccccc2)cc1 | cell-free assay |  | competition with immobilised ligand | 25 µM | remaining binding | 61%
C1=C/COCc2cc(ccc2OCCN2CCCC2)Nc2nccc(n2)-c2cccc(c2)COC/1 | binding |  |  | 0.1 µM | remaining binding | 42%
C=CC(=O)N1CCC[C@@H](n2nc(-c3ccc(Oc4ccccc4)cc3)c3c(N)ncnc32)C1 | enzyme activity | inhibitor |  | 1 µM | inhibition | 5%
C[C@H]1CC[C@H](n2c3cnccc3c3cnc(Nc4ccc5c(n4)CCN(C(=O)CO)C5)nc32)CC1 | binding |  | competition with immobilised ligand | 1 µM | remaining binding | 18%
C=CC(=O)N1CCC([C@@H]2CCNc3c(C(N)=O)c(-c4ccc(Oc5ccccc5)cc4)nn32)CC1 | enzyme activity | inhibitor |  | 1 µM | inhibition | 1%
C#Cc1cc(-c2cc(Nc3nc(N[C@@H](C)c4ccc(F)cn4)ncc3Cl)n[nH]2)ccc1C=O | enzyme activity | inhibitor |  | 0.2 µM | inhibition | 80.7%
Cc1ccc(NC(=O)c2ccnc(C(F)(F)F)c2)cc1-c1cc(OCCO)nc(N2CCOCC2)c1 | binding |  | competition with immobilised ligand | 1 µM | remaining binding | 75%
